In brackets after ≈: the same amount, converted by molar mass. Activity calls are given as the source filed them. The calls are words filed in the database; no cut-off is given here. Numbered stars: 1 amine (or outer) side, 2 acyl side, 3 side chain; on linkers, the order of the positions; unused ones are H or OH. Square brackets hold non-standard residues; d marks the D form. Side chains are listed from the residue outwards. Peptide text beside a SMILES is read from it. * marks the point of attachment. dPhe(4-NHCONH2) = NC(=O)Nc1ccc(C[C@@H](N)C(=O)O)cc1; Dihydroorotyl(S) = O=C1C[C@@H](C(=O)*)NC(=O)N1; dPhe(4-NH2) = Nc1ccc(C[C@@H](N)C(=O)O)cc1; dPhe(4-Cl) = N[C@H](Cc1ccc(Cl)cc1)C(=O)O; Phe(4-NH2) = Nc1ccc(C[C@H](N)C(=O)O)cc1; d2Nal = N[C@H](Cc1ccc2ccccc2c1)C(=O)O; Lys(iPr) = CC(C)NCCCC[C@H](N)C(=O)O; NHCH2CH2OCH2CH2OEt = CCOCCOCCN*; d3Pal = N[C@H](Cc1cccnc1)C(=O)O; Methoxycarbamoyl = CONC(=O)*; CO = O=C([*:1])[*:2]
Key:
[1] = tested on: Mast cell (Rattus norvegicus); assay: Histamine release in mast cells by ELISA
[2] = tested on: Rattus norvegicus; assay: Antiovulatory activity in rat at 2 ug, sc; type: functional, organism-based
Procedure, shortened: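 Cycling rats (250-300 g) given peptide 2 μg in 200 μL saline or 5% DMSO in saline sc at noon on proestrus; scored as number of rats ovulating over total treated (8 per group).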

[3] = biological target: T1, Gonadotropin-releasing hormone receptor (Homo sapiens, UniProt P30968); assay: Antagonist activity at human GnRH receptor expressed in HEK293 cells as inhibition of GnRH-induced LH secretion by reporter gene assay; type: functional, cell-based
T1 sequence (P30968 whole entry): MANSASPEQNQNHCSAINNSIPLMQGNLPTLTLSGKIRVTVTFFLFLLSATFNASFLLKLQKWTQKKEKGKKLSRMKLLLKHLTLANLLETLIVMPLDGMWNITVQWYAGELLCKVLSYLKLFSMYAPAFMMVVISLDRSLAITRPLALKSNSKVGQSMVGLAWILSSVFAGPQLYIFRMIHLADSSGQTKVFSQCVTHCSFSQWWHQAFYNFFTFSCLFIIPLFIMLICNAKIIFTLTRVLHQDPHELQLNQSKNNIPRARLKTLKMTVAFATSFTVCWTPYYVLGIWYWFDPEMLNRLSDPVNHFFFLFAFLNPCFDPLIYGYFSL
Procedure, shortened: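 HEK293 cells stably expressing cloned human GnRH receptor plus luciferase reporter under LH alpha subunit promoter; plated 5 × 10^4 cells/well, overnight 37 °C. Compounds in 1% DMSO, 11 half-log concentrations in duplicate, 10 min preincubation, then GnRH 1 nM final, ≥5 h at 37 °C; luminescence read. Percent of control fitted to IC50; geometric mean of ≥2 independent experiments.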

[4] = tested on: Rattus norvegicus; assay: Inhibition of GnRH-induced LH secretion in Sprague-Dawley rat at 50 ug, sc for 3 hrs; type: functional
Procedure, shortened: (§1)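 Male rats castrated ten days earlier (≥5 per group) injected sc with 50 μg peptide in 50 μL 5% mannitol (0.6% DMSO in the stock); vehicle controls run alongside. Tail-tip blood taken pre-dose and at 3, 72, 96, 120, 144, 168 and sometimes 192 h; plasma LH by RIA, all samples of one experiment in the same assay; >80% inhibition scored.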

[5] = tested on: Rattus norvegicus; assay: Inhibition of GnRH-induced LH secretion in Sprague-Dawley rat at 50 ug, sc for 72 hrs; type: functional
Procedure, shortened: as §1

[6] = tested on: Rattus norvegicus; assay: Inhibition of GnRH-induced LH secretion in Sprague-Dawley rat at 50 ug, sc for 96 hrs; type: functional
Procedure, shortened: as §1

[7] = tested on: Rattus norvegicus; assay: Inhibition of GnRH-induced LH secretion in Sprague-Dawley rat at 50 ug, sc for 120 hrs; type: functional
Procedure, shortened: as §1

SMILES	EC50 [1] [µg/mL]	IC50 [3] [nM]	Activity [2]	also measured
CONC(=O)Nc1ccc(C[C@@H](NC(=O)[C@H](Cc2ccc(NC(=O)NOC)cc2)N(C)C(=O)[C@H](CO)NC(=O)[C@@H](Cc2cccnc2)NC(=O)[C@@H](Cc2ccc(Cl)cc2)NC(=O)[C@@H](Cc2ccc3ccccc3c2)NC(C)=O)C(=O)N[C@@H](CC(C)C)C(=O)N[C@@H](CCCCNC(C)C)C(=O)N2CCC[C@H]2C(=O)N[C@H](C)C(N)=O)cc1	43.1 (≈ 26.8 µM)	0.7	Active	–
CC(=O)N[C@H](Cc1ccc2ccccc2c1)C(=O)N[C@H](Cc1ccc(Cl)cc1)C(=O)N[C@H](Cc1cccnc1)C(=O)N[C@@H](CO)C(=O)N[C@@H](Cc1ccc(NC(=O)NO)cc1)C(=O)N[C@H](Cc1ccc(NC(N)=O)cc1)C(=O)N[C@@H](CC(C)C)C(=O)N[C@@H](CCCCNC(C)C)C(=O)N1CCC[C@H]1C(=O)N[C@H](C)C(N)=O	118 (≈ 75.9 µM)	0.86	–	–
CC(=O)Nc1ccc(C[C@H](NC(=O)[C@H](CO)NC(=O)[C@@H](Cc2cccnc2)NC(=O)[C@@H](Cc2ccc(Cl)cc2)NC(=O)[C@@H](Cc2ccc3ccccc3c2)NC(C)=O)C(=O)N[C@H](Cc2ccc(NC(C)=O)cc2)C(=O)N[C@@H](CC(C)C)C(=O)N[C@@H](CCCCNC(C)C)C(=O)N2CCC[C@H]2C(=O)N[C@H](C)C(N)=O)cc1 [ACYLINE]	461 (≈ 301 µM)	–	Active	–
CONC(=O)Nc1ccc(C[C@H](NC(=O)[C@H](CO)NC(=O)[C@@H](Cc2cccnc2)NC(=O)[C@@H](Cc2ccc(Cl)cc2)NC(=O)[C@@H](Cc2ccc3ccccc3c2)NC(C)=O)C(=O)N[C@H](Cc2ccc(NC(N)=O)cc2)C(=O)N[C@@H](CC(C)C)C(=O)N[C@@H](CCCCNC(C)C)C(=O)N2CCC[C@H]2C(=O)N[C@H](C)C(N)=O)cc1 (Ac-[d2Nal][dPhe(4-Cl)][d3Pal]S[Phe(4-NH2)](Methoxycarbamoyl)[dPhe(4-NHCONH2)]L[Lys(iPr)]P[dA]-NH2)	–	0.6	–	Inhibition [5]: >80%
CCOCCOCCNC(=O)Nc1ccc(C[C@H](NC(=O)[C@H](CO)NC(=O)[C@@H](Cc2cccnc2)NC(=O)[C@@H](Cc2ccc(Cl)cc2)NC(=O)[C@@H](Cc2ccc3ccccc3c2)NC(C)=O)C(=O)N[C@H](Cc2ccc(NC(N)=O)cc2)C(=O)N[C@@H](CC(C)C)C(=O)N[C@@H](CCCCNC(C)C)C(=O)N2CCC[C@H]2C(=O)N[C@H](C)C(N)=O)cc1 (Ac-[d2Nal][dPhe(4-Cl)][d3Pal]S[Phe(4-NH2)]([CO-NHCH2CH2OCH2CH2OEt])[dPhe(4-NHCONH2)]L[Lys(iPr)]P[dA]-NH2)	910 (≈ 551 µM)	–	Active	–
CCOCCOCCNC(=O)N[C@H](Cc1ccc2ccccc2c1)C(=O)N[C@H](Cc1ccc(Cl)cc1)C(=O)N[C@H](Cc1cccnc1)C(=O)N[C@@H](CO)C(=O)N[C@@H](Cc1ccc(NC(=O)NOC)cc1)C(=O)N[C@H](Cc1ccc(NC(N)=O)cc1)C(=O)N[C@@H](CC(C)C)C(=O)N[C@@H](CCCCNC(C)C)C(=O)N1CCC[C@H]1C(=O)N[C@H](C)C(N)=O	50.6 (≈ 30.1 µM)	2.98	Active	–
CCOCCOCCNC(=O)Nc1ccc(C[C@@H](NC(=O)[C@H](Cc2ccc(NC(=O)[C@@H]3CC(=O)NC(=O)N3)cc2)NC(=O)[C@H](CO)NC(=O)[C@@H](Cc2cccnc2)NC(=O)[C@@H](Cc2ccc(Cl)cc2)NC(=O)[C@@H](Cc2ccc3ccccc3c2)NC(C)=O)C(=O)N[C@@H](CC(C)C)C(=O)N[C@@H](CCCCNC(C)C)C(=O)N2CCC[C@H]2C(=O)N[C@H](C)C(N)=O)cc1 (Ac-[d2Nal][dPhe(4-Cl)][d3Pal]S[Phe(4-NH2)](Dihydroorotyl(S))[dPhe(4-NH2)]([CO-NHCH2CH2OCH2CH2OEt])L[Lys(iPr)]P[dA]-NH2)	–	0.88	–	–
CCCC(=O)N[C@H](Cc1ccc2ccccc2c1)C(=O)N[C@H](Cc1ccc(Cl)cc1)C(=O)N[C@H](Cc1cccnc1)C(=O)N[C@@H](CO)C(=O)N[C@@H](Cc1ccc(NC(=O)[C@@H]2CC(=O)NC(=O)N2)cc1)C(=O)N[C@H](Cc1ccc(NC(=O)NOC)cc1)C(=O)N[C@@H](CC(C)C)C(=O)N[C@@H](CCCCNC(C)C)C(=O)N1CCC[C@H]1C(=O)N[C@H](C)C(N)=O	–	2.13	–	–
CC(=O)N[C@H](Cc1ccc2ccccc2c1)C(=O)N[C@H](Cc1ccc(Cl)cc1)C(=O)N[C@H](Cc1cccnc1)C(=O)N[C@@H](CO)C(=O)N[C@@H](Cc1ccc(NC(=O)[C@@H]2CC(=O)NC(=O)N2)cc1)C(=O)N[C@H](Cc1ccc(NC(N)=O)cc1)C(=O)N[C@@H](CC(C)C)C(=O)N[C@@H](CCCCNC(C)C)C(=O)N1CCC[C@H]1C(=O)N[C@H](C)C(N)=O [DEGARELIX] (Ac-[d2Nal][dPhe(4-Cl)][d3Pal]S[Phe(4-NH2)](Dihydroorotyl(S))[dPhe(4-NHCONH2)]L[Lys(iPr)]P[dA]-NH2)	> 1000	–	Active	Inhibition [7]: >80%

Continued by falling IC50 [3], values first:

EC50 [1] [µg/mL]	IC50 [3] [nM]	SMILES	Activity [2]	also measured
–	3.46	CC(=O)N[C@H](Cc1ccc2ccccc2c1)C(=O)N[C@H](Cc1ccc(Cl)cc1)C(=O)N[C@H](CNC(=O)NO)C(=O)N[C@@H](CO)C(=O)N[C@@H](Cc1ccc(NC(=O)[C@@H]2CC(=O)NC(=O)N2)cc1)C(=O)N[C@H](Cc1ccc(NC(N)=O)cc1)C(=O)N[C@@H](CC(C)C)C(=O)N[C@@H](CCCCNC(C)C)C(=O)N1CCC[C@H]1C(=O)N[C@H](C)C(N)=O	–	–
–	2.04	CCOCCOCCNC(=O)Nc1ccc(C[C@H](NC(=O)[C@H](CO)NC(=O)[C@@H](Cc2cccnc2)NC(=O)[C@@H](Cc2ccc(Cl)cc2)NC(=O)[C@@H](Cc2ccc3ccccc3c2)NC(C)=O)C(=O)N[C@H](Cc2ccc(NC(=O)NCCOCCOCC)cc2)C(=O)N[C@@H](CC(C)C)C(=O)N[C@@H](CCCCNC(C)C)C(=O)N2CCC[C@H]2C(=O)N[C@H](C)C(N)=O)cc1	–	–
–	1.61	CCOCCOCCNC(=O)N[C@H](Cc1ccc2ccccc2c1)C(=O)N[C@H](Cc1ccc(Cl)cc1)C(=O)N[C@H](Cc1cccnc1)C(=O)N[C@@H](CO)C(=O)N[C@@H](Cc1ccc(NC(=O)[C@@H]2CC(=O)NC(=O)N2)cc1)C(=O)N[C@H](Cc1ccc(NC(=O)NOC)cc1)C(=O)N[C@@H](CC(C)C)C(=O)N[C@@H](CCCCNC(C)C)C(=O)N1CCC[C@H]1C(=O)N[C@H](C)C(N)=O ({NHCH2CH2OCH2CH2OEt-CO}-[d2Nal][dPhe(4-Cl)][d3Pal]S[Phe(4-NH2)](Dihydroorotyl(S))[dPhe(4-NH2)](Methoxycarbamoyl)L[Lys(iPr)]P[dA]-NH2)	–	Inhibition [4]: >80%
> 1000	1.12	CCOCCOCCNC(=O)Nc1ccc(C[C@H](NC(=O)[C@H](CO)NC(=O)[C@@H](Cc2cccnc2)NC(=O)[C@@H](Cc2ccc(Cl)cc2)NC(=O)[C@@H](Cc2ccc3ccccc3c2)NC(=O)NCCOCCOCC)C(=O)N[C@H](Cc2ccc(NC(N)=O)cc2)C(=O)N[C@@H](CC(C)C)C(=O)N[C@@H](CCCCNC(C)C)C(=O)N2CCC[C@H]2C(=O)N[C@H](C)C(N)=O)cc1	Active	–
46 (≈ 28.8 µM)	0.91	CONC(=O)Nc1ccc(C[C@H](NC(=O)[C@H](CO)NC(=O)[C@@H](Cc2cccnc2)NC(=O)[C@@H](Cc2ccc(Cl)cc2)NC(=O)[C@@H](Cc2ccc3ccccc3c2)NC(C)=O)C(=O)N[C@H](Cc2ccc(NC(=O)NOC)cc2)C(=O)N[C@@H](CC(C)C)C(=O)N[C@@H](CCCCNC(C)C)C(=O)N2CCC[C@H]2C(=O)N[C@H](C)C(N)=O)cc1	Active	–
–	0.51	CONC(=O)Nc1ccc(C[C@@H](NC(=O)[C@H](Cc2ccc(NC(=O)[C@@H]3CC(=O)NC(=O)N3)cc2)NC(=O)[C@H](CO)NC(=O)[C@@H](Cc2cccnc2)NC(=O)[C@@H](Cc2ccc(Cl)cc2)NC(=O)[C@@H](Cc2ccc3ccccc3c2)NC(C)=O)C(=O)N[C@@H](CC(C)C)C(=O)N[C@@H](CCCCNC(C)C)C(=O)N2CCC[C@H]2C(=O)N[C@H](C)C(N)=O)cc1 (Ac-[d2Nal][dPhe(4-Cl)][d3Pal]S[Phe(4-NH2)](Dihydroorotyl(S))[dPhe(4-NH2)](Methoxycarbamoyl)L[Lys(iPr)]P[dA]-NH2)	–	Inhibition [6]: >80%

From ChEMBL document CHEMBL1148636, “Novel analogues of degarelix incorporating hydroxy-, methoxy-, and pegylated-urea moieties at positions 3, 5, 6 and the N-terminus. Part III” (J Med Chem, 2006)
